# Key:
# Dihydrofolate reductase = target: T1, Dihydrofolate reductase (Bos taurus, UniProt P00376); experiment: Inhibition of bovine liver DHFR preincubated for 2 mins followed by addition of FH2 as substrate and NADPH
# T1 sequence (P00376 whole entry): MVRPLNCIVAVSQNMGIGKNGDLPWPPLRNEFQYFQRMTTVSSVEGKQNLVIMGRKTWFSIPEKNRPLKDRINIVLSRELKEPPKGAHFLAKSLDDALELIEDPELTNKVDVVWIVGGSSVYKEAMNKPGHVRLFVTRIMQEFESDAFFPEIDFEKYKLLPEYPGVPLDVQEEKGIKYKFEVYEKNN
# Staphylococcus aureus [1] = experiment: Antimicrobial activity against Staphylococcus aureus IFO 3060 measured after 24 hrs by microdilution method; assay type: functional
# Bacillus subtilis [2] = experiment: Antimicrobial activity against Bacillus subtilis IFO 3007 measured after 24 hrs by microdilution method; assay type: functional
# Pseudomonas aeruginosa [3] = experiment: Antimicrobial activity against Pseudomonas aeruginosa IFO 3448 measured after 24 hrs by microdilution method; assay type: functional
# Candida albicans = experiment: Antimicrobial activity against Candida albicans IFO 0583 at 200 ug/disc measured after 48 hrs by agar disc-diffusion method; assay type: functional; conditions: IFO 0583, 48 h, read-out: DIZ
# Escherichia coli [4] = experiment: Antimicrobial activity against Escherichia coli IFO 3301 at 200 ug/disc measured after 24 hrs by agar disc-diffusion method; assay type: functional; conditions: IFO 3301, 24 h, read-out: DIZ
# Staphylococcus aureus [5] = experiment: Antimicrobial activity against Staphylococcus aureus IFO 3060 at 200 ug/disc measured after 24 hrs by agar disc-diffusion method; assay type: functional; conditions: IFO 3060, 24 h, read-out: DIZ
# Bacillus subtilis [6] = experiment: Antimicrobial activity against Bacillus subtilis IFO 3007 at 200 ug/disc measured after 24 hrs by agar disc-diffusion method; assay type: functional; conditions: IFO 3007, 24 h, read-out: DIZ
# Pseudomonas aeruginosa [7] = experiment: Antimicrobial activity against Pseudomonas aeruginosa IFO 3448 at 200 ug/disc measured after 24 hrs by agar disc-diffusion method; assay type: functional; conditions: IFO 3448, 24 h, read-out: DIZ
# Escherichia coli [8] = experiment: microbe, parasite or virus in culture; conditions: IFO 3301, 24 h
# [9] = Growth inhibition of human renal cancer cells after 48 hrs by SRB assay; assay type: functional; conditions: Cancer cell lines
# Summary of the method: (§1)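 Follow-up NCI panel testing over a 5-log dose range for each cell line. GI50, TGI and LC50 were monitored, with 5-fluorouracil run as the positive control. Values are grouped by tumour subpanel.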
# [10] = Growth inhibition of human ovarian cancer cells after 48 hrs by SRB assay; assay type: functional; conditions: Cancer cell lines; summary of the method: as §1
# [11] = Growth inhibition of human leukemia cells after 48 hrs by SRB assay; assay type: functional; conditions: Leukemia cell; summary of the method: as §1
# [12] = Growth inhibition of human colon cancer cells after 48 hrs by SRB assay; assay type: functional; conditions: Cancer cell lines; summary of the method: as §1
# [13] = Growth inhibition of human prostate cancer cells after 48 hrs by SRB assay; assay type: functional; conditions: Cancer cell lines; summary of the method: as §1
# [14] = Growth inhibition of human non-small cell lung cancer cells after 48 hrs by SRB assay; assay type: functional; conditions: Cancer cell lines; summary of the method: as §1
# [15] = Growth inhibition of human CNS cancer cells after 48 hrs by SRB assay; assay type: functional; conditions: Cancer cell lines
# Summary of the method: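 Five-log dose range against NCI tumor cell lines, monitoring GI50, TGI and LC50 for each cell line; MG-MID values derived across the panel; 5-fluorouracil positive control.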
# [16] = Growth inhibition of human breast cancer cells after 48 hrs by SRB assay; assay type: functional; conditions: Cancer cell lines; summary of the method: as §1
# [17] = Growth inhibition of human melanoma cells after 48 hrs by SRB assay; assay type: functional; conditions: Melanoma cell; summary of the method: as §1
molecule,measurement,setting,value
COc1ccc(-n2c(SCc3cc(OC)c(OC)c(OC)c3)nc3ccc(Cl)cc3c2=O)c(OC)c1,IC50,Dihydrofolate reductase,4000 nM
COc1ccc(CSc2nc3ccc(Cl)cc3c(=O)n2Cc2ccccc2)cc1,IC50,Dihydrofolate reductase,1100 nM
COc1ccc(CSc2nc3cc(OC)c(OC)cc3c(=O)n2-c2ccc(OC)cc2)cc1,IC50,Dihydrofolate reductase,800 nM
COc1ccc(CSc2nc3cc(OC)c(OC)cc3c(=O)n2Cc2ccccc2)cc1,IC50,Dihydrofolate reductase,800 nM
COc1ccc(CSc2nc3ccc(Cl)cc3c(=O)n2-c2ccc(Cl)cc2)cc1,IC50,Dihydrofolate reductase,3000 nM
COc1ccc(CSc2nc3ccc(Cl)cc3c(=O)n2-c2ccc(OC)cc2)cc1,IC50,Dihydrofolate reductase,100 nM
COc1ccc(-n2c(SCc3cc(OC)c(OC)c(OC)c3)nc3cc(OC)c(OC)cc3c2=O)cc1,IC50,Dihydrofolate reductase,1200 nM
COc1cc(CSc2nc3ccc(Cl)cc3c(=O)n2-c2ccc(C)cc2)cc(OC)c1OC,IC50,Dihydrofolate reductase,3000 nM
GENTAMICIN,MIC,Staphylococcus aureus [1],2 µg/mL
same,MIC,Bacillus subtilis [2],2 µg/mL
same,MIC,Pseudomonas aeruginosa [3],1 µg/mL
COc1cc(CSc2nc3ccc(C)cc3c(=O)n2-c2ccc(C)cc2)cc(OC)c1OC,IC50,Dihydrofolate reductase,1500 nM
COc1ccc(CSc2nc3ccc(Cl)cc3c(=O)n2-c2ccc(OC)cc2OC)cc1,MIC,"Staphylococcus aureus [1]; IFO 3060, 24 h",8 µg/mL
same,MIC,"Bacillus subtilis [2]; IFO 3007, 24 h",4 µg/mL
same,zone of inhibition at 200 µg/disc,Candida albicans,8 mm
same,zone of inhibition at 200 µg/disc,Escherichia coli [4],8 mm
same,zone of inhibition at 200 µg/disc,Staphylococcus aureus [5],15 mm
same,zone of inhibition at 200 µg/disc,Bacillus subtilis [6],18 mm
same,zone of inhibition at 200 µg/disc,Pseudomonas aeruginosa [7],8 mm
same,IC50,Dihydrofolate reductase,1000 nM
COc1ccc(CSc2nc3ccc(Cl)cc3c(=O)n2-c2ccccc2OC)cc1,IC50,Dihydrofolate reductase,800 nM
COc1ccc(CSc2nc3ccc(Cl)cc3c(=O)n2-c2ccc(C)cc2)cc1,IC50,Dihydrofolate reductase,4000 nM
COc1ccc(CSc2nc3cc(OC)c(OC)cc3c(=O)n2-c2ccccc2)cc1,MIC,"Staphylococcus aureus [1]; IFO 3060, 24 h",2 µg/mL
same,MIC,"Bacillus subtilis [2]; IFO 3007, 24 h",2 µg/mL
same,zone of inhibition at 200 µg/disc,Candida albicans,12 mm
same,MIC,Escherichia coli [8],8 µg/mL
same,zone of inhibition at 200 µg/disc,Escherichia coli [4],14 mm
same,zone of inhibition at 200 µg/disc,Staphylococcus aureus [5],24 mm
same,zone of inhibition at 200 µg/disc,Bacillus subtilis [6],26 mm
same,zone of inhibition at 200 µg/disc,Pseudomonas aeruginosa [7],8 mm
same,IC50,Dihydrofolate reductase,4000 nM
COc1ccc(CSc2nc3ccc(C)cc3c(=O)n2-c2ccc(OC)cc2OC)cc1,IC50,Dihydrofolate reductase,700 nM
COc1cc(CSc2nc3ccc(Cl)cc3c(=O)n2-c2ccc(Cl)cc2)cc(OC)c1OC,IC50,Dihydrofolate reductase,2000 nM
COc1ccc(CSc2nc3ccc(C)cc3c(=O)n2Cc2ccccc2)cc1,IC50,Dihydrofolate reductase,10 nM
COc1ccc(CSc2nc3cc(OC)c(OC)cc3c(=O)n2-c2ccc(Cl)cc2)cc1,MIC,"Staphylococcus aureus [1]; IFO 3060, 24 h",4 µg/mL
same,MIC,"Bacillus subtilis [2]; IFO 3007, 24 h",4 µg/mL
same,zone of inhibition at 200 µg/disc,Candida albicans,8 mm
same,MIC,Escherichia coli [8],8 µg/mL
same,zone of inhibition at 200 µg/disc,Escherichia coli [4],15 mm
same,zone of inhibition at 200 µg/disc,Staphylococcus aureus [5],20 mm
same,zone of inhibition at 200 µg/disc,Bacillus subtilis [6],18 mm
same,zone of inhibition at 200 µg/disc,Pseudomonas aeruginosa [7],8 mm
same,IC50,Dihydrofolate reductase,6000 nM
COc1cc(CSc2nc3ccc(C)cc3c(=O)n2-c2ccc(Cl)cc2)cc(OC)c1OC,IC50,Dihydrofolate reductase,900 nM
Clc1ccccc1C(c1ccccc1)(c1ccccc1)n1ccnc1 [CLOTRIMAZOLE],zone of inhibition at 200 µg/disc,Candida albicans,21 mm
COc1cc2nc(SCc3cc(OC)c(OC)c(OC)c3)n(-c3ccccc3)c(=O)c2cc1OC,MIC,"Staphylococcus aureus [1]; IFO 3060, 24 h",8 µg/mL
same,MIC,"Bacillus subtilis [2]; IFO 3007, 24 h",8 µg/mL
same,zone of inhibition at 200 µg/disc,Candida albicans,8 mm
same,MIC,Escherichia coli [8],8 µg/mL
same,MIC,"Pseudomonas aeruginosa [3]; IFO 3448, 24 h",8 µg/mL
same,zone of inhibition at 200 µg/disc,Escherichia coli [4],18 mm
same,zone of inhibition at 200 µg/disc,Staphylococcus aureus [5],15 mm
same,zone of inhibition at 200 µg/disc,Bacillus subtilis [6],19 mm
same,zone of inhibition at 200 µg/disc,Pseudomonas aeruginosa [7],16 mm
same,IC50,Dihydrofolate reductase,900 nM
O=C(O)c1cn(C2CC2)c2cc(N3CCNCC3)c(F)cc2c1=O [CIPROFLOXACIN],MIC,"Staphylococcus aureus [1]; IFO 3060, 24 h",0.5 µg/mL
same,MIC,"Bacillus subtilis [2]; IFO 3007, 24 h",0.5 µg/mL
same,MIC,"Pseudomonas aeruginosa [3]; IFO 3448, 24 h",1 µg/mL
same,zone of inhibition at 200 µg/disc,Escherichia coli [4],38 mm
same,zone of inhibition at 200 µg/disc,Staphylococcus aureus [5],32 mm
same,zone of inhibition at 200 µg/disc,Bacillus subtilis [6],35 mm
same,zone of inhibition at 200 µg/disc,Pseudomonas aeruginosa [7],36 mm
COc1ccc(CSc2nc3cc(OC)c(OC)cc3c(=O)n2-c2ccccc2OC)cc1,IC50,Dihydrofolate reductase,600 nM
COc1ccc(CSc2nc3cc(OC)c(OC)cc3c(=O)n2-c2ccc(C)cc2)cc1,IC50,Dihydrofolate reductase,2000 nM
COc1ccccc1-n1c(SCc2cc(OC)c(OC)c(OC)c2)nc2ccc(C)cc2c1=O,IC50,Dihydrofolate reductase,1000 nM
COc1cc2nc(SCc3cc(OC)c(OC)c(OC)c3)n(-c3ccc(Cl)cc3)c(=O)c2cc1OC,MIC,"Staphylococcus aureus [1]; IFO 3060, 24 h",4 µg/mL
same,MIC,"Bacillus subtilis [2]; IFO 3007, 24 h",2 µg/mL
same,zone of inhibition at 200 µg/disc,Candida albicans,8 mm
same,MIC,Escherichia coli [8],8 µg/mL
same,zone of inhibition at 200 µg/disc,Escherichia coli [4],18 mm
same,zone of inhibition at 200 µg/disc,Staphylococcus aureus [5],22 mm
same,zone of inhibition at 200 µg/disc,Bacillus subtilis [6],26 mm
same,zone of inhibition at 200 µg/disc,Pseudomonas aeruginosa [7],12 mm
same,IC50,Dihydrofolate reductase,900 nM
COc1cc2nc(SCc3cc(OC)c(OC)c(OC)c3)n(-c3ccc(C)cc3)c(=O)c2cc1OC,IC50,Dihydrofolate reductase,1200 nM
O=c1[nH]cc(F)c(=O)[nH]1 [FLUOROURACIL],GI50,[9],45600 nM
same,TGI,[9],> 100000 nM
same,GI50,[10],61400 nM
same,TGI,[10],> 100000 nM
same,TGI,[11],> 100000 nM
same,CC50,[11]; read-out: LC50 (the source's name),> 100000 nM
same,GI50,[12],8400 nM
same,TGI,[12],> 100000 nM
same,GI50,[13],22700 nM
same,TGI,[13],> 100000 nM
same,GI50,[14],> 100000 nM
same,TGI,[14],> 100000 nM
same,TGI,[15],> 100000 nM
same,GI50,[16],76400 nM
same,TGI,[16],> 100000 nM
same,GI50,[17],70600 nM
same,TGI,[17],> 100000 nM
COc1ccc(CSc2nc3ccc(Cl)cc3c(=O)n2-c2ccccc2)cc1,zone of inhibition at 200 µg/disc,Candida albicans,8 mm
same,zone of inhibition at 200 µg/disc,Escherichia coli [4],8 mm
same,zone of inhibition at 200 µg/disc,Staphylococcus aureus [5],14 mm
same,zone of inhibition at 200 µg/disc,Bacillus subtilis [6],16 mm
same,zone of inhibition at 200 µg/disc,Pseudomonas aeruginosa [7],8 mm
same,IC50,Dihydrofolate reductase,20 nM
COc1ccc(CSc2nc3ccc(C)cc3c(=O)n2-c2ccc(OC)cc2)cc1,IC50,Dihydrofolate reductase,1200 nM
COc1ccc(-n2c(SCc3cc(OC)c(OC)c(OC)c3)nc3cc(OC)c(OC)cc3c2=O)c(OC)c1,IC50,Dihydrofolate reductase,3000 nM
COc1ccc(CSc2nc3ccc(C)cc3c(=O)n2-c2ccccc2)cc1,MIC,"Staphylococcus aureus [1]; IFO 3060, 24 h",4 µg/mL
same,MIC,"Bacillus subtilis [2]; IFO 3007, 24 h",2 µg/mL
same,zone of inhibition at 200 µg/disc,Candida albicans,8 mm
same,MIC,Escherichia coli [8],8 µg/mL
same,zone of inhibition at 200 µg/disc,Escherichia coli [4],16 mm
same,zone of inhibition at 200 µg/disc,Staphylococcus aureus [5],18 mm
same,zone of inhibition at 200 µg/disc,Bacillus subtilis [6],22 mm
same,zone of inhibition at 200 µg/disc,Pseudomonas aeruginosa [7],12 mm
same,IC50,Dihydrofolate reductase,100 nM
COc1ccc(CSc2nc3ccc(C)cc3c(=O)n2-c2ccc(C)cc2)cc1,IC50,Dihydrofolate reductase,1000 nM
COc1ccc(CSc2nc3ccc(C)cc3c(=O)n2-c2ccc(Cl)cc2)cc1,IC50,Dihydrofolate reductase,100 nM
COc1ccc(CSc2nc3ccc(C)cc3c(=O)n2-c2ccccc2OC)cc1,IC50,Dihydrofolate reductase,900 nM
